From ChEMBL document CHEMBL1142977, “1,4-benzodiazepines as inhibitors of respiratory syncytial virus. The identification of a clinical candidate” (J Med Chem, 2007)
In brackets after ≈: the same amount, converted by molar mass.

How the values were obtained:
[1] = system: Respiratory syncytial virus; assay: Antiviral activity against RSV RSS in Hep2 cells by XTT assay; type: functional, organism-based, HEp-2; details: for IC50: human respiratory syncytial virus, RSS, HEp-2
Method in brief: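 HEp-2 cells infected with RSV RSS strain in the presence of compound, incubated 6 days at 37 °C. Residual viability was read by XTT metabolism to a coloured product, and IC50 was derived.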

[2] = system: Respiratory syncytial virus; assay: Antiviral activity against RSV RSS in Hep2 cells by ELISA; type: functional, organism-based, HEp-2; details: for IC50: human respiratory syncytial virus, RSS, HEp-2
Method in brief: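 HEp-2 cells infected with RSV RSS strain and exposed to compound for 3 days at 37 °C. Monoclonal antibodies to RSV F, N and P proteins were detected with an enzyme-linked secondary antibody. Substrate conversion to a coloured product was read by optical density, and IC50 was derived.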

[3] = system: Respiratory syncytial virus; assay: Antiviral activity against RSV RSS in Hep2 cells by plaque assay; type: functional, organism-based, HEp-2; details: for IC50: human respiratory syncytial virus, RSS, HEp-2
Method in brief: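 HEp-2 monolayers infected with RSV RSS strain and allowed 2 h adsorption. Compound was then added in medium with 0.6% agarose and incubated 5 days at 37 °C. Monolayers were fixed, the overlay removed, and plaques stained with methylene blue.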

[4] = Cytotoxicity against RSV RSS infected Hep2 cells by XTT assay; type: cell-based; details: human, hep-2
Method in brief: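 Same XTT format (HEp-2 cells, 6 days at 37 °C, XTT read-out) run in parallel without virus. TD50 is the concentration giving 50% cell death in the absence of virus.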

[5] = Cytotoxicity against RSV RSS infected Hep2 cells by ELISA; type: cell-based; details: human, hep-2
[6] = Cytotoxicity against RSV RSS infected Hep2 cells by plaque assay; type: cell-based; details: human, hep-2
[7] = Aqueous solubility at pH 7.0; type: physicochemical
[8] = Cmax in rat at 5 mg/kg, po; type: ADME, organism-based; set-up: dose 5 mg/kg, route oral; details: in vivo
Method in brief: (§1)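 Rat, oral dose of 5 mg/kg in a lipid-based formulation, n = 3. Bioavailability was calculated relative to the 5 mg/kg intravenous dose.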

[9] = Half life in rat at 5 mg/kg, po; details: in vivo
[10] = Cmax in rat at 5 mg/kg, iv; type: ADME, organism-based; set-up: dose 5 mg/kg, route intravenous; details: in vivo
Method in brief: (§2)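 Rat, single intravenous dose of 5 mg/kg, n = 3. Parameters were derived from plasma concentrations.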

[11] = Volume of distribution in rat at 5 mg/kg, iv; type: ADME, organism-based; set-up: dose 5 mg/kg, route intravenous; details: in vivo, read-out: Vss; method in brief: as §2
[12] = Half life in rat at 5 mg/kg, iv; details: in vivo
[13] = Oral bioavailability in rat at 5 mg/kg, po in lipid based formulation; type: ADME, organism-based; details: in vivo; method in brief: as §1
[14] = Oral bioavailability in rat at 5 mg/kg, po in 1% CMC suspension; type: ADME, organism-based; details: in vivo
Method in brief: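 Rat, oral dose of 5 mg/kg given as a suspension in 1% carboxymethylcellulose. Bioavailability was estimated relative to intravenous dosing.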

[15] = Apparent permeability coefficient assessed using MDCK cells; type: ADME, cell-based, Canis lupus familiaris; details: dog
Cytochrome P450 3A4 = Cytochrome P450 3A4 (Homo sapiens, UniProt P08684); assay: Inhibition of CYP3A4; type: ADME
Method in brief: (§3)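 CYP inhibition was assessed as an effect on the metabolism of isoform-specific probe substrates for CYP3A4, 1A2, 2D6, 2C9 and 2C19.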

Cytochrome P450 1A2 = biological target: T1, Cytochrome P450 1A2 (Homo sapiens, UniProt P05177); assay: Inhibition of CYP1A2; type: ADME; method in brief: as §3
T1 sequence (P05177 whole entry): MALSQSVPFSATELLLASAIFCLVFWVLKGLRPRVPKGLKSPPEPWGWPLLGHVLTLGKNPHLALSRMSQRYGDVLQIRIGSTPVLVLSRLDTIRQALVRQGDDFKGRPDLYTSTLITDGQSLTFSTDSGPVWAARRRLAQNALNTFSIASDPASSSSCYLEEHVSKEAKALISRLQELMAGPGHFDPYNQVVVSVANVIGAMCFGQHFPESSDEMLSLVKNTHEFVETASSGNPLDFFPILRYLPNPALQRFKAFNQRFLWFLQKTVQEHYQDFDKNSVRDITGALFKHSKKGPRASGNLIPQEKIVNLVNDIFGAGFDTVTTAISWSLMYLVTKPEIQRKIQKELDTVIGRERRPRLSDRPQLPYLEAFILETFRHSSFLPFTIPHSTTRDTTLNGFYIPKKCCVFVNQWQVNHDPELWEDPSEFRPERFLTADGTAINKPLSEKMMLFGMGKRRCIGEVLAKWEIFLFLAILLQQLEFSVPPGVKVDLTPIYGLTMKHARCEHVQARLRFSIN

Cytochrome P450 2D6 = Cytochrome P450 2D6 (Homo sapiens, UniProt P10635); assay: Inhibition of CYP2D6; type: ADME; method in brief: as §3
Cytochrome P450 2C9 = Cytochrome P450 2C9 (Homo sapiens, UniProt P11712); assay: Inhibition of CYP2C9; type: ADME; method in brief: as §3
Cytochrome P450 2C19 = Cytochrome P450 2C19 (Homo sapiens, UniProt P33261); assay: Inhibition of CYP2C19; type: ADME; method in brief: as §3
Serum [16] = assay: Protein binding in rat serum; type: ADME, cell-free
Serum [17] = assay: Protein binding in dog serum; type: ADME, cell-free, Canis lupus familiaris
Serum [18] = assay: Protein binding in human serum; type: ADME, cell-free
[19] = Fraction unbound ligand in dog serum; type: ADME, cell-free, Canis lupus familiaris
[20] = Fraction unbound ligand in rat serum; type: ADME, cell-free
[21] = Fraction unbound ligand in human serum; type: ADME, cell-free
in vivo [22] = details: rat, plasma, po, 5 mg/kg
in vivo [23] = details: rat, plasma, iv, 5 mg/kg

Cytochrome P450 3A4, sequence (P08684 whole entry, canonical isoform): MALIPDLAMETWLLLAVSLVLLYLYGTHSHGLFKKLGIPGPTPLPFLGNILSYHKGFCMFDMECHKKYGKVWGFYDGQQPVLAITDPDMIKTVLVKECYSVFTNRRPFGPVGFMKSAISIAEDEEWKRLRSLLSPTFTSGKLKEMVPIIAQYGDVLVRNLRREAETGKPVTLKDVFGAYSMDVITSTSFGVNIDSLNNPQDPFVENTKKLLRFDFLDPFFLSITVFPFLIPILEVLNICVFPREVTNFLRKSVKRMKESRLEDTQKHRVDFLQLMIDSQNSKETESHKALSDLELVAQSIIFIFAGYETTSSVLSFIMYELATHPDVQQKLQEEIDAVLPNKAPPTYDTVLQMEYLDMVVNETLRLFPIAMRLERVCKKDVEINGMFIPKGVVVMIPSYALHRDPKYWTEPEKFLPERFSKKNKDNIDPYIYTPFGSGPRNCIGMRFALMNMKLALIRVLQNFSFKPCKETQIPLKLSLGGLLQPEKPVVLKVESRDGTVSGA
Cytochrome P450 2D6, sequence (P10635 whole entry): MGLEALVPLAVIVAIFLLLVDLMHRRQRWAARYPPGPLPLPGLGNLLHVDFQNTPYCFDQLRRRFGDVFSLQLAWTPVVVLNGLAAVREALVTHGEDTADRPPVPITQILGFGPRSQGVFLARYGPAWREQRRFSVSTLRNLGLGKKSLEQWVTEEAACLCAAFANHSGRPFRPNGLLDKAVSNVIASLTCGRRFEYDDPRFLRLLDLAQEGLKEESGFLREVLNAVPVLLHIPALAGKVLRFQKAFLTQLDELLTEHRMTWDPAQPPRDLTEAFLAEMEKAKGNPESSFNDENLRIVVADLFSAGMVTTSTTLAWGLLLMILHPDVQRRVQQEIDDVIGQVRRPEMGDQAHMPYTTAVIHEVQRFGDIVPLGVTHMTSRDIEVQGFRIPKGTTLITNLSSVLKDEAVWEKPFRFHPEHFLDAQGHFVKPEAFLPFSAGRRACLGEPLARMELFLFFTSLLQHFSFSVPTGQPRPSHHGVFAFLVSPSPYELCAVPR
Cytochrome P450 2C9, sequence (P11712 whole entry): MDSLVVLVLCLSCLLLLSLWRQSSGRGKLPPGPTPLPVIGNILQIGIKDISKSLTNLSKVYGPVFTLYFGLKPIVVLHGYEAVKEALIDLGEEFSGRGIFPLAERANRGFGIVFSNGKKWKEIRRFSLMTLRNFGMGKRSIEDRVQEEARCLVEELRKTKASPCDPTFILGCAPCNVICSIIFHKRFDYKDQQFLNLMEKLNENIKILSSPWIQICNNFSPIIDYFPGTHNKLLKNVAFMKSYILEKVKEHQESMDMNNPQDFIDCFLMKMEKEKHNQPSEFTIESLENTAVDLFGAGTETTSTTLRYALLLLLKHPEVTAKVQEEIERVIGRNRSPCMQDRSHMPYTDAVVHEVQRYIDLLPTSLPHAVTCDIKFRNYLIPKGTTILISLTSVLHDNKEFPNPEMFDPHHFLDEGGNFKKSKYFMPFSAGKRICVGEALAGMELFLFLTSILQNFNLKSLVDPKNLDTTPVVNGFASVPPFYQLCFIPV
Cytochrome P450 2C19, sequence (P33261 whole entry): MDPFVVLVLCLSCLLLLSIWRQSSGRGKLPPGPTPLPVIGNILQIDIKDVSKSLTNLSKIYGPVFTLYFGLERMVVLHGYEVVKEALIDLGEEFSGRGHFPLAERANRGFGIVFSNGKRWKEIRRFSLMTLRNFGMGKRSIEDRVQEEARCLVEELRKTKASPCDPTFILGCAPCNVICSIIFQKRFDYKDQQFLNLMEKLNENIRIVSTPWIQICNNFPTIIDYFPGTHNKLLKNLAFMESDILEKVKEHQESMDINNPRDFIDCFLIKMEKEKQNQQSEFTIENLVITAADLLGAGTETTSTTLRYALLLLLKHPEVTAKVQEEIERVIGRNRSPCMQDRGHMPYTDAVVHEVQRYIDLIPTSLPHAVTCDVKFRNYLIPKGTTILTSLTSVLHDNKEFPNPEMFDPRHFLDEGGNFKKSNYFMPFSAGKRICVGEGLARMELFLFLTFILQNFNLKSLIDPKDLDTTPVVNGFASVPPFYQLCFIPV

For `O=C(N[C@H]1N=C(c2ccccc2)c2ccccc2NC1=O)c1cc(Cl)ccc1N1CCS(=O)(=O)CC1`, which TD50 [1] is on record?
The TD50 was over 50 µM.

And the IC50 [1]?
The IC50 was 2200 nM.

For `COc1cc([N+](=O)[O-])ccc1C(=O)N[C@H]1N=C(c2ccccc2)c2ccccc2NC1=O`, which TD50 [1] is on record?
Its TD50 is over 50 µM.

What about the IC50 [1] of the same compound?
Its IC50 is 900 nM.

And the TD50 [2]?
The TD50 was over 50 µM.

What about the IC50 [2] of the same compound?
The IC50 was 1000 nM.

And the TD50 [3]?
The TD50 was over 50 µM.

What about the IC50 [3] of the same compound?
The IC50 was 500 nM.

With `COc1cc([N+](=O)[O-])ccc1C(=O)N[C@@H]1N=C(c2ccccc2)c2ccccc2NC1=O` as the compound, how does the TD50 [1] read?
The TD50 was over 50 µM.

What about the IC50 [1] of the same compound?
Its IC50 is 21200 nM.

Which results are given for `O=C(CN1C(=O)[C@@H](NC(=O)Nc2ccccc2F)N=C(c2ccccc2)c2ccccc21)Nc1ccncc1`?
TD50 [1]: >50 µM; IC50 [1]: 14200 nM

For `O=C(Nc1ccccc1F)NC1N=C(c2ccccc2)c2ccccc2NC1=O` (stereo not given), which TD50 [1] is on record?
The TD50 was over 50 µM.

What about the IC50 [1] of the same compound?
The IC50 was 27800 nM.

And the Activity [4]?
Its Activity is “Non-toxic”.

And the Activity [5]?
Its Activity is “Non-toxic”.

And the Activity [6]?
The Activity was “Non-toxic”.

With `O=C(N[C@@H]1N=C(c2ccccc2)c2ccccc2NC1=O)C1CCCCC1` as the compound, how does the TD50 [1] read?
The TD50 was over 50 µM.

And the IC50 [1]?
Its IC50 is over 50000 nM.

Which TD50 [1] does the source give for `O=C(N[C@H]1N=C(c2ccccc2)c2ccccc2NC1=O)C1CCCCC1` here?
The TD50 was over 50 µM.

What about the IC50 [1] of the same compound?
The IC50 was 3300 nM.

Which results are given for `O=C(N[C@H]1N=C(c2ccccc2)c2ccccc2NC1=O)c1ccc(F)cc1N1CCCCC1`?
TD50 [1]: >50 µM; IC50 [1]: 7500 nM

With `O=C(N[C@H]1N=C(c2ccccc2)c2ccccc2NC1=O)c1cccnc1N1CCOCC1` as the compound, how does the TD50 [1] read?
Its TD50 is over 50 µM.

What about the IC50 [1] of the same compound?
The IC50 was 2900 nM.

For `O=C(Nc1ccccc1F)N[C@H]1N=C(c2ccccc2)c2ccccc2NC1=O` [RSV-604], which TD50 [1] is on record?
Its TD50 is over 50 µM.

And the IC50 [1]?
The IC50 was 900 nM.

What about the TD50 [2] of the same compound?
Its TD50 is over 50 µM.

And the IC50 [2]?
Its IC50 is 1400 nM.

And the TD50 [3]?
The TD50 was over 50 µM.

And the IC50 [3]?
The IC50 was 700 nM.

What about the solubility [7] of the same compound?
Its solubility is 4.1 µg/mL (≈ 10.6 µM).

What about the Cmax [8] of the same compound?
Its Cmax is 910 ng/mL.

What about the half-life [9] of the same compound?
Its half-life is 2.6 h.

What about the Cmax [10] of the same compound?
The Cmax was 3300 ng/mL.

What about the Vd [11] of the same compound?
Its Vd is 2.2 L/kg.

And the half-life [12]?
The half-life was 3.8 h.

And the bioavailability [13]?
Its bioavailability is over 90%.

What about the bioavailability [14] of the same compound?
The bioavailability was under 40%.

What about the Papp [15] of the same compound?
The Papp was 13 ×10⁻⁶ cm/s.

What about the Activity (Cytochrome P450 3A4) of the same compound?
The Activity was “Not Active”.

And the Activity (Cytochrome P450 1A2)?
Its Activity is “Not Active”.

And the Activity (Cytochrome P450 2D6)?
The Activity was “Not Active”.

And the Activity (Cytochrome P450 2C9)?
Its Activity is “Not Active”.

And the Activity (Cytochrome P450 2C19)?
Its Activity is “Not Active”.

And the Activity [4]?
The Activity was “Non-toxic”.

What about the Activity [5] of the same compound?
Its Activity is “Non-toxic”.

What about the Activity [6] of the same compound?
The Activity was “Non-toxic”.

What about the Activity (Serum [16]) of the same compound?
Its Activity is 95%.

What about the Activity (Serum [17]) of the same compound?
Its Activity is 95%.

What about the Activity (Serum [18]) of the same compound?
The Activity was 95%.

And the fraction unbound [19]?
Its fraction unbound is 0.05.

And the fraction unbound [20]?
The fraction unbound was 0.05.

What about the fraction unbound [21] of the same compound?
The fraction unbound was 0.05.

And the AUC(0-inf) (in vivo [22])?
The AUC(0-inf) was 10900 ng·h/mL.

And the AUC(0-inf) (in vivo [23])?
Its AUC(0-inf) is 11700 ng·h/mL.

Which results are given for `O=C(N[C@H]1N=C(c2ccccc2)c2ccccc2NC1=O)c1cc(F)ccc1N1CCS(=O)(=O)CC1`?
TD50 [1]: >50 µM; IC50 [1]: 700 nM

For `COc1cc(S(C)(=O)=O)ccc1C(=O)N[C@H]1N=C(c2ccccc2)c2ccccc2NC1=O`, which TD50 [1] is on record?
Its TD50 is over 50 µM.

And the IC50 [1]?
Its IC50 is 500 nM.

What about the TD50 [2] of the same compound?
The TD50 was over 50 µM.

And the IC50 [2]?
The IC50 was 600 nM.

And the TD50 [3]?
Its TD50 is over 50 µM.

What about the IC50 [3] of the same compound?
Its IC50 is 500 nM.

And the solubility [7]?
The solubility was 22 µg/mL (≈ 47.5 µM).

With `O=C(Nc1ccccc1F)N[C@H]1N=C(c2ccccc2)c2ccccc2N(CC(=O)N2CCOCC2)C1=O` as the compound, how does the TD50 [1] read?
Its TD50 is over 50 µM.

What about the IC50 [1] of the same compound?
The IC50 was over 50000 nM.

What does the source list for `O=C(N[C@H]1N=C(c2ccccc2)c2ccccc2NC1=O)c1ccc(N2CCOCC2)cc1Cl`?
TD50 [1]: >50 µM; IC50 [1]: 1400 nM; TD50 [2]: >50 µM; IC50 [2]: 1500 nM; TD50 [3]: >50 µM; IC50 [3]: 800 nM; solubility [7]: 0.9 µg/mL (≈ 1.89 µM)

What does the source list for `O=C(NC1N=C(c2ccccc2)c2ccccc2NC1=O)C1CCCCC1` (stereo not given)?
TD50 [1]: >50 µM; IC50 [1]: 12600 nM

With `COc1cc([N+](=O)[O-])ccc1C(=O)NC1N=C(c2ccccc2)c2ccccc2NC1=O` (stereo not given) as the compound, how does the TD50 [1] read?
Its TD50 is over 50 µM.

And the IC50 [1]?
Its IC50 is 2000 nM.

Which results are given for `CCNC(=O)CN1C(=O)[C@@H](NC(=O)Nc2ccccc2F)N=C(c2ccccc2)c2ccccc21`?
TD50 [1]: >50 µM; IC50 [1]: > 50000 nM

For `O=C(Nc1ccccc1F)N[C@@H]1N=C(c2ccccc2)c2ccccc2NC1=O`, which TD50 [1] is on record?
Its TD50 is over 50 µM.

What about the IC50 [1] of the same compound?
The IC50 was 27800 nM.

What about the Activity [4] of the same compound?
Its Activity is “Non-toxic”.

What about the Activity [5] of the same compound?
Its Activity is “Non-toxic”.

What about the Activity [6] of the same compound?
Its Activity is “Non-toxic”.
